Compound activity from PubChem.
STAT1 blocker: STAT1 signaling inhibition; NIH 3T3 STAT1-luciferase reporter, IFN-gamma, luminescence; inhibition, % at 5.5 µM; 200,000 tested, 0.35% active; AID 920;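 active = inhibition above a set limit, the mean inhibition across all tested compounds plus 3 SD, cut at about 34% in these data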
STAT3 act: increases IL-6 driven STAT3 reporter signal | activation (% of control), % at 5.6 µM | U3A cells, IL-6 STAT3-luciferase reporter, luminescence; 100% = signal with IL-6 EC80 alone | 190,000 tested, 0.91% active;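 active = activation above the screen-wide mean of compound activation plus 3 SD, cut at about 130% in these data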
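Material: STAT3-luciferase reporter U3A cells. Controls: IL-6-treated wells, 100% activation. Read-out: % activation versus median of IL-6-stimulated wells. Probe or stimulus: IL-6 stimulus at 33 ng/mL final. Timing: compound 1 h, then IL-6 6 h at 37 °C. Signal: reporter luminescence signal.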
STAT3 inh: reduces IL-6 driven STAT3 reporter signal; U3A cells, IL-6 STAT3-luciferase reporter, luminescence; host cell line lacks STAT1; inhibition, % at 5.5 µM; 190,000 tested, 0.89% active;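 active = inhibition above the mean inhibition across all screened compounds plus 3 SD, cut at about 44% in these data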
STAT1 act: STAT1 signaling activation; NIH 3T3 STAT1-luciferase reporter, IFN-gamma, luminescence; 100% = IFN-gamma alone, no compound; activation (% of control), % at 5.5 µM; 200,000 tested, 2.6% active; AID 932;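 active = activation above the screen-wide mean activation plus 3 SD, cut at about 130% in these data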
STAT1 act conf: confirmation of STAT1 signaling activators; activation (% of control), % at 5.7 µM; 1,200 tested, 97% active; NIH 3T3 STAT1-luciferase reporter, IFN-gamma potentiation, luminescence; 100% = IFN-gamma EC80 alone, no compound; AID 1262; shares compounds with STAT1 act;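 active = activation above a set limit carried over from the earlier primary STAT1 screen, cut at about 140% in these data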
NFkB act STAT1ct: counter-screen for STAT1 activators: NF-kappaB activation; shares compounds with STAT1 act; HEK293T NF-kB luciferase reporter, TNF-alpha stimulated, luminescence; 100% = TNF-alpha with vehicle only; activation (% of control), % at 5.7 µM; 1,200 tested, 43% active;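 active = activation above the mean of solvent-only control wells plus 3 SD, set per campaign, cut at about 130% in these data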;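 note: TNF-alpha given at a submaximal dose yielding about 80% of full reporter signal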
STAT3 act STAT1c: counter-screen for STAT1 activators: human STAT3 activation; U3A cells STAT3-luciferase reporter, IL-6, luminescence; cells lack STAT1; 100 = IL-6 alone, no compound effect; activation (% of control), % at 5.7 µM; 1,200 tested, 46% active; shares compounds with STAT1 act;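 active = activation above the solvent-only control well mean plus 3 SD, set per plate batch, cut at about 110% in these data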;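 note: higher means more STAT3 reporter activation so hits are non-selective activators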
Each line names hits and unclear results; the compound was inactive in the other large screens (follow-up assays come after a bar, where shown). Only some compounds are listed: those with a hit (about 4.3% of all), similar ones and a draw of the others.

CCCCNC(=O)CSc1nc2ccc(N3CCOCC3)cc2c(=O)n1Cc1ccc(OC)cc1	STAT1 act 158 | STAT1 act conf 148 | NFkB act STAT1ct inactive | STAT3 act STAT1c 117
CCN(CC)c1ccc(/C=N/NC(=O)Nc2ccccc2)cc1	STAT1 act 162 | STAT1 act conf 173 | NFkB act STAT1ct 134 | STAT3 act STAT1c 123
O=C(c1cc(COc2c(F)cccc2F)on1)N1CCC(c2ccccc2Cl)C1 (stereo unspecified)	none
Cc1ccc(C)c(NC(=S)NCCN(C2CCCCC2)C2CCCC2)c1	none
CCN(CC)c1ccc2cc(-c3nnc(-c4ccccc4)o3)c(=O)oc2c1	STAT1 act 155 | STAT1 act conf 185 | NFkB act STAT1ct 137 | STAT3 act STAT1c 126
CCc1c(C)nc2ncnn2c1NCCc1ccc(OC)c(OC)c1	none
CC(C)(C)C1CCC(=NNC(=O)C(=O)NC2CCCCC2)CC1 (stereo unspecified)	none
O=C(CN1CCNC(=O)C1)NCCc1ccc(Cl)cc1Cl	none
O=C(O)c1ccc(N=NN2CCCCCC2)cc1	STAT1 act 157 | STAT1 act conf 166 | NFkB act STAT1ct inactive | STAT3 act STAT1c 120
N#Cc1c(NC(=O)c2ccccc2)sc2c1CCC2	STAT1 act 169 | STAT1 act conf 191 | NFkB act STAT1ct inactive | STAT3 act STAT1c inactive
COc1ccc(OC)c2sc(NC(=O)c3ccc(Br)s3)nc12	none
CC1CCc2nc(/C(C#N)=C/c3ccncc3)sc2C1 (stereo unspecified)	STAT1 act 152 | STAT1 act conf 160 | NFkB act STAT1ct inactive | STAT3 act STAT1c inactive
CC(C)(C)n1ncc2c(=O)n(CC(=O)NCc3ccc(F)cc3)cnc21	STAT1 act 160 | STAT1 act conf 199 | NFkB act STAT1ct inactive | STAT3 act STAT1c 127
O=C(/C=C/c1ccco1)Nc1ccc(N2CCCC2)cc1	STAT1 act 158 | STAT1 act conf 187 | NFkB act STAT1ct 139 | STAT3 act STAT1c 113
COC(=O)[C@@]1(Cc2ccc(F)cc2)[C@H]2c3cc(C(=O)N(C)C)n(Cc4ccc(OC(F)(F)F)cc4)c3C[C@H]2CN1C(=O)c1ccccc1	none
CCOC(=O)c1cnc2c(N=Nc3cccc(Cl)c3)c(N)nn2c1N	none
CCN(C(=O)CSc1nnc2c3ccccc3n(CC)c2n1)C1CCS(=O)(=O)C1 (stereo unspecified)	none
CCOC(=O)CSc1nc(-c2ccccc2)ns1	none
CCCc1c(C(=O)OCC)[nH]c2c1C(=O)CCC2	none
COc1ccc(CC(=O)Nc2ccc(-c3noc(COc4ccccc4C)n3)cc2)cc1	none
CCC(C)NC(=O)c1cc2cc3ccc(OC)cc3nc2s1 (stereo unspecified)	STAT1 act 153 | STAT1 act conf 252 | NFkB act STAT1ct inactive | STAT3 act STAT1c inactive
COCCn1c(N)c(N(Cc2ccccc2)C(=O)Cc2c(Cl)cccc2Cl)c(=O)[nH]c1=O	none
O=C(Nc1ccc2oc(-c3ccccc3)nc2c1)C1CCCO1 (stereo unspecified)	STAT1 act 155 | STAT1 act conf 182 | NFkB act STAT1ct 134 | STAT3 act STAT1c inactive
Brc1ccc(Cn2c(-c3ccc(Br)o3)nc3ccccc32)o1	none
Cc1cccc(Nc2nc(-c3cccs3)cs2)n1	STAT1 act 179 | STAT1 act conf 261 | NFkB act STAT1ct 147 | STAT3 act STAT1c 144
CC(C)CNC(=S)N1CCC(C(=O)c2ccc3c(c2)OCCO3)CC1	none
CSc1ccc(/C=N/NC(=O)c2sccc2C)cc1	STAT1 act 192 | STAT1 act conf 249 | NFkB act STAT1ct inactive | STAT3 act STAT1c inactive
COc1ccccc1-c1nnc(SCC(=O)Nc2ccc(Cl)cc2Cl)o1	none
CN(C)[C@@H]1CCC[C@@H]1OC(=O)C(c1ccccc1)c1ccccc1	none
Cc1cc(C(=O)Nc2sc3c(c2C#N)CCC(C)C3)cs1 (stereo unspecified)	STAT1 act 152 | STAT1 act conf 199 | NFkB act STAT1ct 141 | STAT3 act STAT1c 114
OC1CCCN(c2c3c(nc4cc(-c5cccc(F)c5)nn24)CCCC3)C1 (stereo unspecified)	STAT1 act 158 | STAT1 act conf 166 | NFkB act STAT1ct inactive | STAT3 act STAT1c 116
Cc1[nH]nc(SCC(=O)NC2CCCCC2)c1[N+](=O)[O-]	none
O=C1C=CC(O)(c2cc(=O)c3c(O)cc(O)cc3o2)C=C1	STAT1 act 162 | STAT1 act conf inactive | NFkB act STAT1ct 185 | STAT3 act STAT1c 131
